# Assay outcomes as filed in PubChem BioAssay.
# Most compounds without a hit are left out; they make up all but 5.9% or so of the library.
# MT1-MMP txn act – MT1-MMP promoter reporter activation – cell-based, luciferase luminescence, primary screen | hit rate 0.16% among 86,000 | activation factor at 10 µM | HT1080 MT1-MMP promoter luciferase reporter, overnight; active compounds read high;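 active = activation factor of at least 2 for MT1-MMP transcription at 10 µM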
# Jurkat tox 60K – cytotoxicity toward Jurkat T cells, primary screen, cytotoxicity control, cell-based, Jurkat E6.1, 60K MLSMR library; hit rate 1.2% among 56,000; inhibition, % at 4 µM; Jurkat E6.1 viability, ATP luminescence, 48 h;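 active = inhibition above the mean inhibition of all tested compounds plus 3 SD, cut at about 28% in these data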
# HUVEC inhibit – inhibitors of HUVEC proliferation, primary screen, cell-based, 384-well; CellTiter-Glo luminescence, 72 h; active compounds read low; viability, % at 10 µM (by protocol); hit rate 1.1% among 86,000;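 active = viability at or below 30%; inactive = viability above 30%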;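 note: 100% = median luminescence of DMSO-only cell control wells on each plate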
# Lung fibro prol – antiproliferative effect on LL 47 fibroblasts – human, LL 47 cells, CellTiter-Glo luminescence, primary screen | LL 47 human lung fibroblast viability, ATP luminescence; active compounds read low | viability, % at 10 µM | hit rate 1.1% among 85,000;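 active = viability at or below 50% in the single dose screen; inactive = viability above 50%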;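 note: compound exposure lasted 72 h before the ATP readout; 100% = median luminescence of untreated cell-only wells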
#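 Test system: LL 47 human lung fibroblasts / Quantity: 1,150 cells in each well / Medium: IMEM growth medium with 15% fetal bovine serum / Incubation: 72 h compound exposure at 37 °C after overnight plating / Detection: CellTiter-Glo luminescence measuring cellular ATP / Read-out: % viability versus median cells-only luminescence / Benchmarks: cell-only wells, no compound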
# Pyk2 oligo antag – antagonists of Pyk2 self-association, primary screen, Q293 cells, FERM NanoBiT luminescence, HTS; hit rate 0.83% among 99,000; active compounds read low; Protein-tyrosine kinase 2-beta (Homo sapiens), Q14289; z-score (the deposit names both 25 µM and 10 µM); AID 1347419, 2020;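 active = Z-score of -3 or lower, scaled per plate to the spread of control and sample wells; inactive = z-score above -3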;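 note: negative z-score means lost luminescence so less FERM oligomerization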
# Target sequence (Q14289 whole entry, looked up): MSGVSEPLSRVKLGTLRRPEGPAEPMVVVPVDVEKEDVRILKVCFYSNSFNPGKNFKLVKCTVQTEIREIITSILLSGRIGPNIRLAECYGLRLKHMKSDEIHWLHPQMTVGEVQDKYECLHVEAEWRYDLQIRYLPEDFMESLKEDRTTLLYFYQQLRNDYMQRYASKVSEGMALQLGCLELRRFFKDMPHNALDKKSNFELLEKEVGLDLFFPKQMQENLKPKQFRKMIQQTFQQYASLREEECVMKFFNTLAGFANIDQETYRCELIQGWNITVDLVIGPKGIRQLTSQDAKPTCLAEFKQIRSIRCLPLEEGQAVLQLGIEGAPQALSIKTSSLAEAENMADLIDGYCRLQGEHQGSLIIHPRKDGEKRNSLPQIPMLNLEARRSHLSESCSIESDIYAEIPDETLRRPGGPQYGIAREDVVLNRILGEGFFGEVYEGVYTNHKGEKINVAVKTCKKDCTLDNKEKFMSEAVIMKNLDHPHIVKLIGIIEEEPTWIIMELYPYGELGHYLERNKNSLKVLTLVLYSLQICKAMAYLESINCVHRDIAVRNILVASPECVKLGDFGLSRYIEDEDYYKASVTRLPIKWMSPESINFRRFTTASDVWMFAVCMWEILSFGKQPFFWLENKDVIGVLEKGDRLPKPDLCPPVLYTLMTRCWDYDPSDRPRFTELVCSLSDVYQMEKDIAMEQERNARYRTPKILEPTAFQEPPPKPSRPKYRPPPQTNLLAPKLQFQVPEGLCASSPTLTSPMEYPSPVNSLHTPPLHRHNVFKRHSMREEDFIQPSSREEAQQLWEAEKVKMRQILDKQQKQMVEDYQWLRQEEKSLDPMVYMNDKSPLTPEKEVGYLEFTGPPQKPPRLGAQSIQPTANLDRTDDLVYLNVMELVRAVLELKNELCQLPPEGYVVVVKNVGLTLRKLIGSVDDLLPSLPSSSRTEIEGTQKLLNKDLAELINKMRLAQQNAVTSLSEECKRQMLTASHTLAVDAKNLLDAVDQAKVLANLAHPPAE
# H69AR inhibit – proliferation blockers of H69AR lung cancer cells, primary screen, cell-based, human, 86K library | H69AR lung tumor viability, ATP luminescence, 72 h; active compounds read low | viability, % at 10 µM | hit rate 6% among 85,000;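 active = viability at or below 40%; inactive = viability above 40%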;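 note: multidrug resistant small cell line overexpressing MRP-1 efflux transporter; 100% = mean luminescence of untreated control wells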
# * = called active by the depositor; nt = not tested or not shown.
SMILES,MT1-MMP txn act,Jurkat tox 60K,HUVEC inhibit,Lung fibro prol,Pyk2 oligo antag,H69AR inhibit
COc1ccc(N(CC(=O)Nc2ccc(C)c(C)c2)S(=O)(=O)c2c(C)n[nH]c2C)cc1,1.1,-9.1,89.9,103.2,-3.28*,90.9
CCOC(=O)N1CCC(N2C(=O)c3ccccc3C2Nc2c(C)cccc2C)CC1 (centres undefined),nt,nt,111.0,95.7,nt,77.9
Cn1c(=O)[nH]c(=O)c2c1nc(CN1CCN(c3cccc(Cl)c3)CC1)n2Cc1ccccc1Cl,1.1,-3.7,58.6,82.5,nt,11.8*
COc1cccc2cc(C(=O)NCc3ccccn3)c(=O)oc12,2.1*,nt,95.9,97.1,-0.48,95.6
COCc1cc(CN2CCCC2)c(O)c2ncccc12,0.8,43.1*,72.7,3.3*,0.98,23.1*
C=CCn1c(SCC(=O)NCCC2=CCCCC2)nc2ccc(Cl)cc2c1=O,nt,nt,nt,nt,2.67,nt
COc1ccc2[nH]c(=O)c(CN(CC3CCCO3)C(=O)Nc3ccccc3OC)cc2c1 (centres undefined),1,6.8,64.1,86.5,-0.81,20.4*
COc1cccc(NC(=O)Cc2nnc(SCC(=O)c3ccccc3)n2C)c1,1,1.2,79.5,86.8,0.55,31.5*
CCn1nc(C(=O)NNC(=O)COc2ccccc2C)c2ccccc2c1=O,nt,nt,nt,nt,1.56,nt
Cc1ccc(S(=O)(=O)N(CC(=O)NCc2ccco2)Cc2ccccc2F)cc1,1.1,-5.6,100.0,106.6,-0.83,84.7
O=C(Nc1ccc(S(=O)(=O)N2CCCCC2)cc1)c1ccccc1Cl,1,nt,121.8,99.4,-1.04,78.4
COC(=O)c1nn2c(C(F)(F)F)cc(-c3ccc(Br)o3)nc2c1Br,1.1,nt,93.5,58.4,-0.39,33.2*
COc1ccc(OC)c(C2CC(c3c(-c4ccccc4)c4cc(Cl)ccc4[nH]c3=O)=NN2S(C)(=O)=O)c1 (centres undefined),nt,nt,nt,nt,-1.26,nt
Cc1ccc2c(C)ccc(O)c2n1,1.2,nt,17.1*,88.5,0.57,29.4*
O=c1cc([O-])[n+]2c3n1CCCN3CCC2,nt,nt,nt,nt,0.59,nt
CCCCCOc1ccc(CSc2ncn[nH]2)cc1,1.7,nt,103.4,95.4,0.52,102.5
CCOC(=O)Cc1c(C)nc2c(-c3ccc(OC)cc3)c(C)nn2c1C,1,nt,71.2,76.9,-1.12,23.1*
CCOC(=O)N1CCN(c2nc(N(c3ccccc3)c3ccccc3)nc(-n3ccnc3)n2)CC1,1.1,-6.8,89.0,92.0,nt,21.0*
CCC(c1nnnn1Cc1ccccc1)N(Cc1ccco1)Cc1cc2cc(OC)ccc2[nH]c1=O (centres undefined),1.2,16.6,74.0,84.1,-0.39,16.2*
CC(C)c1nc2oc3c(NCC4CCCO4)ncnc3c2c2c1COC(C)(C)C2 (centres undefined),1.1,-3.2,87.3,98.6,-0.94,36.1*
Cn1c(=O)c(C(=O)COC(=O)c2cc(C(F)(F)F)nc3c(C(F)(F)F)cccc23)c(N)n(Cc2ccccc2)c1=O,1.1,nt,nt,nt,nt,nt
CC(=O)C1=NN(c2ccccc2)C2(S1)S/C(=C\c1ccccc1)C(=O)N2c1ccccc1 (centres undefined),nt,nt,nt,nt,-1.43,nt
Cc1ccc(S(=O)(=O)NC(CC(=O)NCC2CCCO2)c2ccco2)cc1 (centres undefined),1,-3.3,94.3,99.1,0.41,105.7
Cc1nc2c(-c3ccccc3)c(C)nn2c(C)c1CCC(=O)O,0.9,-5.2,93.0,105.8,nt,74.2
CN(c1ccccc1)c1nc(N2CCCC2)nc(-n2ccnc2)n1,1,12.2,90.2,73.2,-1.11,39.5*
SMILES,MT1-MMP txn act,Jurkat tox 60K,HUVEC inhibit,Lung fibro prol,Pyk2 oligo antag,H69AR inhibit
O=C(NC1CCS(=O)(=O)C1)OC1CCCCC1 (centres undefined),1,5.6,100.6,103.1,0.55,108.5
NNC(=O)c1cnn(Cc2ccccc2)c1N,1,nt,87.5,95.4,-0.17,96.7
CCC1=C(OC(=O)N(CC)CC)N2C(=O)OC(=NCC(=O)OC)[C@]2(Cc2ccccc2)[C@H]2C1=CC[C@H]1C(=O)N(c3ccccc3)C(=O)[C@H]12,1.1,nt,nt,nt,nt,nt
Cn1nc(-c2ccc(C(=O)Nc3cccnc3)cc2)c2ccccc2c1=O,1.2,-0.6,96.2,107.4,-0.45,85.5
Cc1ccc(S(=O)(=O)NNC(=O)C(O)(c2ccccc2)c2ccccc2)cc1,nt,nt,nt,nt,0.06,nt
Cc1ccc2cccc(NC(=S)NC(=O)c3c(Br)cnn3C)c2n1,1.2,nt,61.7,81.8,-0.97,26.1*
COC(=O)c1c(C)n(-c2ccc(C)cc2)c2ccc(O)cc12,1.1,nt,26.9*,88.0,-1.72,23.0*
Cc1cccc(Cn2ncc(Cl)c(Cl)c2=O)c1,nt,nt,nt,nt,-0.11,nt
Fc1ccc(-n2nnnc2-c2cnc(-c3cccs3)nc2C(F)(F)F)cc1,nt,nt,nt,nt,-3.66*,nt
CC1=CC(C)(C)N(S(=O)(=O)c2ccc(C)cc2)c2ccccc21,0.4,nt,63.4,51.5,-0.82,28.2*
COc1cc(C)c(Cl)cc1S(=O)(=O)NCc1ccco1,1,-6.2,94.0,108.4,0.6,92.2
COc1ccc(C2C=C(C34CC5CC(CC(C5)C3)C4)NC(=S)N2)cc1OC (centres undefined),nt,nt,nt,nt,-0.53,nt
O=C(c1cn(-c2ccccc2)nc1-c1cccs1)N1CCN(c2ccccc2)CC1,1.3,nt,53.1,75.4,1.02,10.6*
COC(=O)[C@@]1(Cc2ccc(F)cc2)[C@H]2c3cc(C(=O)N4CCCC4)n(Cc4ccc(Cl)c(C(F)(F)F)c4)c3C[C@H]2CN1C(=O)c1ccccc1,1.2,nt,nt,nt,nt,nt
O=C(Nc1ccc2c(c1)OCO2)c1cnn2c(C(F)(F)F)cc(-c3ccco3)nc12,0.7,11.5,66.3,52.8,-1.76,27.4*
OC(c1ccccc1)c1nc2ccccc2s1 (centres undefined),1.3,7.2,89.9,94.8,-0.03,99.2
Cc1ccc(C)c(CSc2nnc(-c3cccs3)n2Cc2ccco2)c1,1,nt,90.6,93.7,-1.3,77.3
CC(Oc1ccc(F)cc1)C(=O)Nc1ccc2ccccc2c1 (centres undefined),1,nt,93.3,88.5,-0.85,104.7
C=CCN1CCN(C(c2ccc(OC)c(OC)c2)c2nnnn2C(C)(C)C)CC1 (centres undefined),1.2,-7.1,95.8,101.7,1.6,85.1
CC(=O)c1c(C)n(-c2ccccc2)c2ccc(O)cc12,nt,-1.3,71.2,96.2,-1.95,62.9
COc1ccc(C(=O)N2CCN(c3c(C)cccc3C)CC2)cc1OC,1.2,-2.1,82.4,89.3,nt,85.8
Cc1cc(S(=O)(=O)N2CCC(NC(=O)C34CC5CC(CC(C5)C3)C4)CC2)ccc1-n1cnnn1,1.3,4.6,61.6,94.0,0.39,74.2
COc1cc(C(=O)Nc2nc3ccccc3s2)ccc1OCc1c(C)noc1C,1.3,nt,74.4,79.9,-0.53,18.6*
O=C(COC(=O)C1=COCCO1)Nc1ccc(Oc2ccccc2)cc1,nt,nt,nt,nt,1.05,nt
CCCn1nc(CC(=O)OCC)c2ccccc2c1=O,1,nt,93.5,95.1,0.4,87.7
COc1ccc(-c2nnc(NC(=O)c3ccccc3C)o2)cc1,nt,42.8*,30.8,73.8,nt,73.8
CCSc1nnc(NC(=O)c2ccccn2)s1,0.9,75.7*,44.6,nt,-1.08,17.6*
